Experimental data as given in ChEMBL document CHEMBL1142204, “Cathepsin A is the major hydrolase catalyzing the intracellular hydrolysis of the antiretroviral nucleotide phosphonoamidate prodrugs GS-7340 and GS-9131” (Antimicrob Agents Chemother, 2007).

Experiments:
Homo sapiens [1] = organism: Homo sapiens; test: Activity of crude extract human PBMCs prodrug hydrolase from leukopheresis patient
Homo sapiens [2] = organism: Homo sapiens; test: Activity of human PBMCs prodrug hydrolase from leukopheresis patient in Q15 pool
Homo sapiens [3] = organism: Homo sapiens; test: Activity of human PBMCs prodrug hydrolase from leukopheresis patient in BS-HIC pool
[4] = molecular target: T1, Lysosomal protective protein (Homo sapiens) (UniProt P10619); test: Activity of purified human PBMCs Cat A from leukopheresis patient in Con A pool
T1 sequence (whole entry): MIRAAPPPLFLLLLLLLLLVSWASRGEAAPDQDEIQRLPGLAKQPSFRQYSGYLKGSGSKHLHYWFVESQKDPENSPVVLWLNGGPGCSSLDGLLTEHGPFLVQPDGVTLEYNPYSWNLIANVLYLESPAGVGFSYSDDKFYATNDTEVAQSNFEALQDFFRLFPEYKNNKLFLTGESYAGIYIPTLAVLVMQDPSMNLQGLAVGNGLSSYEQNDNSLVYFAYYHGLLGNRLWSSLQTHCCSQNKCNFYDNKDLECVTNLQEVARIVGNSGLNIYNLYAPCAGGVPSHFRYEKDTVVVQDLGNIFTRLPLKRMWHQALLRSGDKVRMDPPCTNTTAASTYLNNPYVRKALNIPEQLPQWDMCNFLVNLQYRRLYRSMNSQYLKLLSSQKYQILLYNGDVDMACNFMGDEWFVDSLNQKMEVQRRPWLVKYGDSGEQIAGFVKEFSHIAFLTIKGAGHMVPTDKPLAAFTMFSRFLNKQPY
In short: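 Hydrolase purified from fresh human leukopheresis PBMCs (NP-40 extract; Source Q15, butyl Sepharose HIC, then ConA chromatography). Protein by Bradford; specific activity (pmol/min/μg) corrected for estimated 29-kDa catalytic subunit fraction.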

CC(C)OC(=O)[C@H](C)N[P@](=O)(CO[C@H](C)Cn1cnc2c(N)ncnc21)Oc1ccccc1
Activity (Homo sapiens [1]): 16 pmol/min/µg
Activity (Homo sapiens [2]): 112 pmol/min/µg
Activity (Homo sapiens [3]): 730 pmol/min/µg
Activity [4]: 35000 pmol/min/µg
